In ChEMBL document CHEMBL4368914, “Tricyclic Indazoles-A Novel Class of Selective Estrogen Receptor Degrader Antagonists” (J Med Chem, 2019):
Converted amounts (≈) assume the structure as drawn.

Test system: not listed separately
Assay: Fraction unbound in Alderley Park Han Wistar rat plasma by equilibrium dialysis
Format: ADME, cell-free
Settings: not given
How it was run: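 Equilibrium dialysis from DMSO stock in 10% plasma, either Alderley Park Han Wistar rat plasma or human plasma.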

fraction unbound | SMILES
0.013 | C[C@@H]1Cc2c(ccc3[nH]ncc23)[C@@H](c2c(F)cc(/C=C/C(=O)O)cc2F)N1CC(C)(F)F

Test system: not listed separately
Assay: Oral bioavailability in rat at 1 mg/kg
Format: ADME, organism-based
Settings: in vivo
How it was run: (§1)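 Single IV dose of 0.5 mg/kg and oral dose of 1 mg/kg in rat and dog. Both routes were formulated in 5% DMSO:95% hydroxypropyl β-cyclodextrin (30% w/v), at 1 mL/kg IV and 4 mL/kg PO.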

bioavailability | SMILES
16% | C[C@@H]1Cc2c(ccc3[nH]ncc23)[C@@H](c2c(F)cc(/C=C/C(=O)O)cc2F)N1CC(C)(F)F

Target: T1, Estrogen receptor (Homo sapiens, UniProt P03372)
T1 sequence (P03372 whole entry): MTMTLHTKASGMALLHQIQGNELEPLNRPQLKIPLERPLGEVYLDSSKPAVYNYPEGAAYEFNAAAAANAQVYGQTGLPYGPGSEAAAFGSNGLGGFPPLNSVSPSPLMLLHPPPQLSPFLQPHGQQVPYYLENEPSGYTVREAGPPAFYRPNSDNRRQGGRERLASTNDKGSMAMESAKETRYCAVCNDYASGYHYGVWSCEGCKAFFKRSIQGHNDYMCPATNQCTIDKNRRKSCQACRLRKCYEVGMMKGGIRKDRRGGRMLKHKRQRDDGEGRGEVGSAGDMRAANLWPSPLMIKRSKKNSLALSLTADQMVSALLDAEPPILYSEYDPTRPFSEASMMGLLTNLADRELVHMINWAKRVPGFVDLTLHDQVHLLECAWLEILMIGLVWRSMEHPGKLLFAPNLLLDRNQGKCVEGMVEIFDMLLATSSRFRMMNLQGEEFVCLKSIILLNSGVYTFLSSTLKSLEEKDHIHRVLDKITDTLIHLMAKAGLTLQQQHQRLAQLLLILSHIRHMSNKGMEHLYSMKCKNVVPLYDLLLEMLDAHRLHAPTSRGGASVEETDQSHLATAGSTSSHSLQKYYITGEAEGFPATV
Assay: Binding affinity to recombinant human GST-tagged ERalpha LBD expressed in baculovirus-infected insect cells by lantha screen assay
Settings: not given

IC50 | SMILES
0.000398 µM | C[C@@H]1Cc2c(ccc3[nH]ncc23)[C@@H](c2c(F)cc(/C=C/C(=O)O)cc2F)N1CC(C)(F)F

Test system: not listed separately
Assay: Apparent permeability in MDCK cells at 10 uM
Format: ADME, cell-based, Canis lupus familiaris
Settings: dog
How it was run: (§2)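 Compound at 10 μM incubated on cultured Caco-2 or MDCK cells. Permeability was measured apical-to-basolateral and basolateral-to-apical, and efflux ratio was taken as (B to A)/(A to B).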

Papp at 10 µM | SMILES
100 nm/s | C[C@@H]1Cc2c(ccc3[nH]ncc23)[C@@H](c2c(F)cc(/C=C/C(=O)O)cc2F)N1CC(C)(F)F

Test system: not listed separately
Assay: Solubility of the compound in phosphate buffer at pH 7.4 after 24 hrs
Format: physicochemical
Settings: not given
How it was run: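 Solubility in aqueous phosphate buffer at pH 7.4 after 24 h at 25 °C.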

solubility at 24 h | SMILES
760 µM (≈ 340 µg/mL) | C[C@@H]1Cc2c(ccc3[nH]ncc23)[C@@H](c2c(F)cc(/C=C/C(=O)O)cc2F)N1CC(C)(F)F

Test system: not listed separately
Assay: AUC in rat at 1 mg/kg, po
Format: ADME, organism-based
Settings: in vivo
How it was run: as §1

AUC | SMILES
0.57 µM·h | C[C@@H]1Cc2c(ccc3[nH]ncc23)[C@@H](c2c(F)cc(/C=C/C(=O)O)cc2F)N1CC(C)(F)F

Target: Cytochrome P450 2C19 (Homo sapiens, UniProt P33261)
Assay: Inhibition of CYP2C19 in human liver microsomes
Format: ADME
Settings: not given
How it was run: (§3)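 High-throughput human liver microsome assay across a panel of five CYP isoforms, giving IC50.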

Chain of Cytochrome P450 2C19 (P33261 whole entry): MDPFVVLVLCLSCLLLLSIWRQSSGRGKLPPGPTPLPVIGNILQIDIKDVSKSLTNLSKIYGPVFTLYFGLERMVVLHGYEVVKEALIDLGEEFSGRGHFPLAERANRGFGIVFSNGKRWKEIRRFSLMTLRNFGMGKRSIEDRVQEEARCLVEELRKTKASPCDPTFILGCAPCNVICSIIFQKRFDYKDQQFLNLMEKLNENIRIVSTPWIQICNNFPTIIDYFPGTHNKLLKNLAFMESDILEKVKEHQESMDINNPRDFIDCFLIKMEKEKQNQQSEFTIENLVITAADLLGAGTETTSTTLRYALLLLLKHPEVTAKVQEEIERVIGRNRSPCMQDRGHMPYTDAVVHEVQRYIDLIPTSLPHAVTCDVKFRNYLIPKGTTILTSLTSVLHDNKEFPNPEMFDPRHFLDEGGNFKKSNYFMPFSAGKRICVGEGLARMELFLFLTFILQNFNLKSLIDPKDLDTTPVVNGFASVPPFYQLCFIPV

IC50 | SMILES
> 30 µM | C[C@@H]1Cc2c(ccc3[nH]ncc23)[C@@H](c2c(F)cc(/C=C/C(=O)O)cc2F)N1CC(C)(F)F

Test system: not listed separately
Assay: Lipophilicity, log D of the compound at pH 7.4 by shake flask method
Format: physicochemical
Settings: buffer
How it was run: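 Shake-flask measurement of logD at pH 7.4.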

logD | SMILES
2.3 | C[C@@H]1Cc2c(ccc3[nH]ncc23)[C@@H](c2c(F)cc(/C=C/C(=O)O)cc2F)N1CC(C)(F)F

Test system: not listed separately
Assay: Volume of distribution at steady state in rat at 0.5 mg/kg, iv or 1 mg/kg, po
Format: ADME, organism-based
Settings: in vivo, read-out: Vdss
How it was run: as §1

Vd | SMILES
1.6 L/kg | C[C@@H]1Cc2c(ccc3[nH]ncc23)[C@@H](c2c(F)cc(/C=C/C(=O)O)cc2F)N1CC(C)(F)F

Test system: not listed separately
Assay: Efflux ratio of apparent permeability in human Caco2 cells at 10 uM
Format: ADME, cell-based
Settings: Caco-2
How it was run: as §2

efflux ratio at 10 µM | SMILES
2.6 | C[C@@H]1Cc2c(ccc3[nH]ncc23)[C@@H](c2c(F)cc(/C=C/C(=O)O)cc2F)N1CC(C)(F)F

Target: Cytochrome P450 2C9 (Homo sapiens, UniProt P11712)
Assay: Inhibition of CYP2C9 in human liver microsomes
Format: ADME
Settings: not given
How it was run: as §3

Chain of Cytochrome P450 2C9 (P11712 whole entry): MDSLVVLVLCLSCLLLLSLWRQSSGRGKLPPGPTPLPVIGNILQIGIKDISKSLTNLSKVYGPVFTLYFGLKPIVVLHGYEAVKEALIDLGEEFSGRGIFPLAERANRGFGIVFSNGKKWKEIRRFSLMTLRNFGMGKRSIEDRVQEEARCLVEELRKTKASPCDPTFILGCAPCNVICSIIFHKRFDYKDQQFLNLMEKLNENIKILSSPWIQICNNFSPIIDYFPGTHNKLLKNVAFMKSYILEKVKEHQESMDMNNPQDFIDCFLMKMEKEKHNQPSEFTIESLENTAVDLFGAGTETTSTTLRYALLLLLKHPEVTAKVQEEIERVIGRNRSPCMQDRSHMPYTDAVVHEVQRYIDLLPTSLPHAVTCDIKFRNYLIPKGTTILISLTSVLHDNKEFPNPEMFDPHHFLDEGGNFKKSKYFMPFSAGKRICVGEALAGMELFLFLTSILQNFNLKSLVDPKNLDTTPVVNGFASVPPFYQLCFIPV

IC50 | SMILES
6.6 µM | C[C@@H]1Cc2c(ccc3[nH]ncc23)[C@@H](c2c(F)cc(/C=C/C(=O)O)cc2F)N1CC(C)(F)F

Target: T2, Cytochrome P450 1A2 (Homo sapiens, UniProt P05177)
T2 sequence (P05177 whole entry): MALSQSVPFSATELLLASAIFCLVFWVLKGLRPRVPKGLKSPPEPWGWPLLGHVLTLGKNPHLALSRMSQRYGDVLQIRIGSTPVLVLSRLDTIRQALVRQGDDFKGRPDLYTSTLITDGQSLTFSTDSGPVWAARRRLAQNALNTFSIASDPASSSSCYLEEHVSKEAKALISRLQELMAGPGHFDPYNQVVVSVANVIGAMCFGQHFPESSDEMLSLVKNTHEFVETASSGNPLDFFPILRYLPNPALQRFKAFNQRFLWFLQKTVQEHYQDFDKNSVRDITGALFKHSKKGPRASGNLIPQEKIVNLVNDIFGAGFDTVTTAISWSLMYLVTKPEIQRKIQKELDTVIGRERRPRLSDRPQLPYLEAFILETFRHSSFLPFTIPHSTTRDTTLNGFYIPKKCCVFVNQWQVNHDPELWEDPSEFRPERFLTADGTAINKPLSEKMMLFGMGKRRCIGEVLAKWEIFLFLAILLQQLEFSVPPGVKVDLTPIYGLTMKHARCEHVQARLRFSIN
Assay: Inhibition of CYP1A2 in human liver microsomes
Format: ADME
Settings: not given
How it was run: as §3

IC50 | SMILES
> 30 µM | C[C@@H]1Cc2c(ccc3[nH]ncc23)[C@@H](c2c(F)cc(/C=C/C(=O)O)cc2F)N1CC(C)(F)F

Test system: not listed separately
Assay: AUC in dog at 1 mg/kg, po
Format: ADME, organism-based, Canis lupus familiaris
Settings: in vivo
How it was run: as §1

AUC | SMILES
3 µM·h | C[C@@H]1Cc2c(ccc3[nH]ncc23)[C@@H](c2c(F)cc(/C=C/C(=O)O)cc2F)N1CC(C)(F)F

Test system: not listed separately
Assay: Fraction unbound in dog plasma by equilibrium dialysis
Format: ADME, cell-free, Canis lupus familiaris
Settings: not given

fraction unbound | SMILES
0.0062 | C[C@@H]1Cc2c(ccc3[nH]ncc23)[C@@H](c2c(F)cc(/C=C/C(=O)O)cc2F)N1CC(C)(F)F

Test system: not listed separately
Assay: Glutathione reactivity in human liver microsomes assessed as GSH trapping ratio of compound to clozapine
Format: ADME, Microsome
Settings: not given
How it was run: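 Glutathione trapping in human liver microsomes, expressed as a ratio to clozapine.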

Ratio | SMILES
< 0.04 | C[C@@H]1Cc2c(ccc3[nH]ncc23)[C@@H](c2c(F)cc(/C=C/C(=O)O)cc2F)N1CC(C)(F)F

Target: Cytochrome P450 2D6 (Homo sapiens, UniProt P10635)
Assay: Inhibition of CYP2D6 in human liver microsomes
Format: ADME
Settings: not given
How it was run: as §3

Chain of Cytochrome P450 2D6 (P10635 whole entry): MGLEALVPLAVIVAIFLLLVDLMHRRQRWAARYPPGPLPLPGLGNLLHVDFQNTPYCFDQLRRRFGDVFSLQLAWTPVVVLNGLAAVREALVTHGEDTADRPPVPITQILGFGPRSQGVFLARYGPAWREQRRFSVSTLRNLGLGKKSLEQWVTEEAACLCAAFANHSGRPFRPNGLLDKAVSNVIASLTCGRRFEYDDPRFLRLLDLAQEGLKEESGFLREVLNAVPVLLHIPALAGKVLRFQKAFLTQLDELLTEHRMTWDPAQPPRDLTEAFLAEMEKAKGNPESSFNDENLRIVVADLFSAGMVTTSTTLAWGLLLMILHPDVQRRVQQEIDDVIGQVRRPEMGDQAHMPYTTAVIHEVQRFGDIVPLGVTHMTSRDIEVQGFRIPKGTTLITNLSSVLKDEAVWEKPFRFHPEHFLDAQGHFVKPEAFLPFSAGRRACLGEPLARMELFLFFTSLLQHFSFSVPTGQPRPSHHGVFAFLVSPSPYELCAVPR

IC50 | SMILES
> 30 µM | C[C@@H]1Cc2c(ccc3[nH]ncc23)[C@@H](c2c(F)cc(/C=C/C(=O)O)cc2F)N1CC(C)(F)F
